Columns and labels:
LO2 cells = experiment: CCK-8 cytotoxicity assay, LO2; assay type: cell-based; conditions: Homo sapiens, L02, 72 h, read-out: IC50 LO2
Outline: (§1)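 Cells seeded at 2500–3000 per well and held at 37 °C for 24 h, then exposed in triplicate to a range of test compound concentrations for 72 h, with 0.1% DMSO as control. CCK-8 added and incubated 2 h at 37 °C, then absorbance read at 450 nm. IC50 calculated and given as mean ± SD from three independent experiments.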

K562 cells [1] = experiment: CCK-8 antiproliferative assay, K562; assay type: cell-based; conditions: Homo sapiens, K562, 72 h, read-out: IC50 K562
Outline: as §1

K562/ADR cells [2] = experiment: CCK-8 antiproliferative assay, K562/ADR; assay type: cell-based; conditions: Homo sapiens, 72 h, read-out: IC50 K562/ADR
Outline: as §1

K562/ADR cells [3] = experiment: Intracellular NO, DAF-FM DA, K562/ADR; assay type: cell-based, human; conditions: 10c 1, 10, 100 μM, 3 and 7 100 μM, 3 h
Outline: (§2)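 Cells exposed to 0.1% DMSO or test compound at 37 °C for 3 h. Harvested, PBS-washed, and loaded with DAF-FM DA (50 μmol L−1) in incubation buffer at 37 °C for 30 min. Washed again, then NO fluorescence read by fluorescence microscopy and microplate reader. Three independent experiments, mean ± SD; Student's t-test against control.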

K562 cells [4] = experiment: Intracellular NO, DAF-FM DA, K562; assay type: cell-based, human; conditions: 10c 1, 10, 100 μM, 3 and 7 100 μM, 3 h
Outline: as §2

HT-29 cells = conditions: read-out: IC50 in HT-29 cells; cited from earlier work
K562/ADR cells [5] = experiment: Western blot analysis, K562/ADR; assay type: cell-based, human; conditions: 10c 1, 5, 10 μM, 3 10 μM, 24 h
K562 cells [6] = experiment: Western blot analysis, K562; assay type: cell-based, human; conditions: 10c 1, 5, 10 μM, 3 10 μM, 24 h

| Structure (SMILES) | IC50 (K562 cells [1]) [µM] | IC50 (K562/ADR cells [2]) [µM] | IC50 (LO2 cells) [µM] | generation of intracellular NO (K562/ADR cells [3]) | generation of intracellular NO (K562 cells [4]) | IC50 (HT-29 cells) [µM] | AKT phosphorylation (K562/ADR cells [5]) | AMPK and JNK phosphorylation (K562/ADR cells [5]) | AKT phosphorylation (K562 cells [6]) | AMPK and JNK phosphorylation (K562 cells [6]) |
| --- | --- | --- | --- | --- | --- | --- | --- | --- | --- | --- |
| O=[N+]([O-])O[C@@H]1CO[C@H]2[C@@H]1OC[C@@H]2O [compound 7, isosorbide 5-mononitrate] | > 200 | > 200 | > 200 | increased the intracellular NO levels | increased the intracellular NO levels |  |  |  |  |  |
| Oc1ccc(-c2cc(=S)ss2)cc1 [compound 4, 5-(4-hydroxyphenyl)-3H-1,2-dithiole-3-thione] | > 200 | > 200 | > 200 |  |  |  |  |  |  |  |
| O=C(CCCO[N+](=O)[O-])Oc1ccccc1C(=O)Oc1ccc(-c2cc(=S)ss2)cc1 [NOSH-1] |  |  |  |  |  | 0.048 |  |  |  |  |
| C[C@@H]1CC[C@H]2[C@@H](C)C(=O)O[C@@H]3O[C@@]4(C)CC[C@@H]1[C@]32OO4 [compound 1, Artemisinin] | 11.1 ± 0.832 | > 200 | 83.3 ± 1.99 |  |  |  |  |  |  |  |

More lines, in order of falling IC50 (K562 cells [1]), values ahead:

| IC50 (K562 cells [1]) [µM] | IC50 (K562/ADR cells [2]) [µM] | Structure (SMILES) | IC50 (LO2 cells) [µM] | generation of intracellular NO (K562/ADR cells [3]) | generation of intracellular NO (K562 cells [4]) | IC50 (HT-29 cells) [µM] | AKT phosphorylation (K562/ADR cells [5]) | AMPK and JNK phosphorylation (K562/ADR cells [5]) | AKT phosphorylation (K562 cells [6]) | AMPK and JNK phosphorylation (K562 cells [6]) |
| --- | --- | --- | --- | --- | --- | --- | --- | --- | --- | --- |
| 10.2 ± 0.135 | 36.4 ± 2.9 | C[C@H]1[C@H](OC(=O)CCC(=O)O)O[C@@H]2O[C@@]3(C)CC[C@H]4[C@H](C)CC[C@@H]1[C@@]24OO3 [compound 3, artesunate] | 19.9 ± 0.331 | increased the intracellular NO levels | increased the intracellular NO levels |  | clearly reduced the levels of AKT phosphorylation | up-regulated the levels of AMPK and JNK phosphorylation | clearly reduced the levels of AKT phosphorylation | up-regulated the levels of AMPK and JNK phosphorylation |
| 8.67 ± 0.277 | 28.1 ± 1.09 | C[C@H]1[C@@H](O)O[C@@H]2O[C@@]3(C)CC[C@H]4[C@H](C)CC[C@@H]1[C@@]24OO3 [compound 2, dihydroartemisinin] | 19.9 ± 1.66 |  |  |  |  |  |  |  |
| 0.672 ± 0.056 | 9.16 ± 0.658 | COc1cccc2c1C(=O)c1c(O)c3c(c(O)c1C2=O)C[C@@](O)(C(=O)CO)C[C@@H]3O[C@H]1C[C@H](N)[C@H](O)[C@H](C)O1 [ADR, adriamycin] | 2.74 ± 0.123 |  |  |  |  |  |  |  |
| 0.367 ± 0.011 | 3.26 ± 0.082 | COC(=O)C[C@](O)(CCCC(C)(C)O)C(=O)O[C@@H]1C(OC)=C[C@]23CCCN2CCc2cc4c(cc2[C@H]13)OCO4 [HHT, homoharringtonine] | 0.915 ± 0.149 |  |  |  |  |  |  |  |

Source: paper PMC9047252 (RSC Advances, 2020)
